Assay results as given in the EternaBench riboswitch data.

Test system: MS2 coat protein
Experiment: apparent Kd, MS2 coat protein; higher = weaker binding; RNA-MaP array; FMN 200 µM where present
Procedure, shortened: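 Each design was made on Illumina sequencing-chip clusters by stalled E. coli RNA polymerase and titrated with SNAP-549-labelled MS2 coat protein from 0.7 or 1.5 nM, doubling to 3 µM, in the absence and then the presence of constant ligand. The buffer was 100 mM Tris-HCl pH 7.5, 80 mM KCl, 4 mM MgCl2, BSA, DTT, yeast tRNA and Tween-20. The apparent Kd is the median of filtered per-cluster fits of binding curves, with green signal normalised to red-channel RNA signal and control-cluster median Fmax.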

[1] = designed as: ON switch for flavin mononucleotide, no ligand
[2] = ligand present: flavin mononucleotide, designed as: ON switch for flavin mononucleotide
[3] = designed as: OFF switch for flavin mononucleotide, no ligand
[4] = ligand present: flavin mononucleotide, designed as: OFF switch for flavin mononucleotide

Sequence	apparent Kd [1] [nM]	apparent Kd [2] [nM]	apparent Kd [3] [nM]	apparent Kd [4] [nM]
GAAGCAUGCAUUAACAUGAGGAUCACCCAUGUGAAAACACGUGAGGAUAUCGAUCUGAAGAAGAUCGAGAAGGCACCGUGCUAA	8.87	7.62	–	–
GGAUAGGACAGAGGAUAUACGUGCUAGAGAUACUAACAAAAUUUCCUCACAUGAGGAUCACCCAUGUAGAAGGCUGUCCUAUCG	–	–	193	187
UCGUGUCAUGUAGGAUAUGACACAGGAAACUGGUCAGAAGGACAUGAGGAUCACCCAUGUAAAAUGUUCAAGAAUAACGCAUGC	–	–	78.8	161
CGAUGACACAGUCAUCCAAUACGAACAUGAGGAUCACCCAUGUAGGAUAUGCUACUCACAGAGUAGCAGAAGGACAUGUGCCUU	–	–	41.4	182
AAAAAGGCAGGAUAUACGAGUCAAAGAAAAGACAAAAGGAGACAUGAGGAUCACCCAUGUAGAAGGGCCAAAAA	–	–	26.7	87.7
UCUCAUAUGCAGGAUAUCCAUGGCGGGCGGAGAGGAGAAGGGCAUACAUGAGGAUCACCCAUGUGUCCCGUGGG	–	–	27.2	41.2
AGGGAACAUGAGGAUCACCCAUGUGAGGAUAUACAAAAGAAAAGAAAAGAAAGAAGAAGUAGAAGGUACAAGAA	–	–	28.2	35.5
GUCAGCUCGUGAGGAUAUACAACACUGCUUCGGCAGUGUAUUAAGAUCACAUGAGGAUCACCCAUGUAGAAGGCACGAGCCGAU	–	–	14.3	271
CAAAUCUGAGGAUAUCGAUAUUUGUACAUGAGGAUCACCCAUGUCCUAUUUAUUAUAUUUCGAGAAGGCAGUGUAU	–	–	19.5	17.2
AUUUGAAUGUCAGGAUAUGGUAGAUUAUUCUUAUCAGAAGGGAUAAUUAUACUCAAGUACAUGAGGAUCACCCAUGUUAAAUCA	12	12.6	–	–
GGAUAGGACAGAGGAUAUACGUGCUAGAGAUACUAGCAAAAUUUCCUCACAUGAGGAUCACCCAUGUAGAAGGCUGACCUAUCG	–	–	14.9	412
AGAUAUGAUGCAGGAUAUCUAUCUUGAAUGAGGAGAGAAGGGCAAGUAGAUAGAUAAGCCUCAUGACAUGAGGAUCACCCAUGU	–	–	14.8	15.2
AACUCGUCAGGAUAUGCGCACAGAUAAUACGCUUCACAAUUGCAGAAGGGACAUGAGGAUCACCCAUGUAAAUA	–	–	36.3	26.8
CGUCUAUGCAAGAAGGCAUGAAACAUGAGGAUCACCCAUGUCAAAGACAUGAGGAUAUUGCAUAGACGAAAAGUGCGAAAGCAC	–	3.32	–	–
ACAGAUGCUGACAUGAGGAUCACCCAUGUUAGAUUGUUAUGUCAGGAUAUUAUCUGGCAACCAGAUGAGAAGGGACCAUCUGUG	16.5	7.33	–	–
CGAGUUUUUGAGAAGGCAUAUUAUAUUUAUAGUCAUGUUAACAUGAGGAUCACCCAUGUUCUCUAUGAGGAUAUCAGUUUAUCG	–	–	7.68	7.87
AAAUCGGUAGGAUAUACGAUUUGGUACUAGACCGAGGAACCACAUGAGGAUCACCCAUGUAGAAGGACCAGAUA	–	–	20.7	13.9
AGCUGGUGACAGCAUCCAUCAAAACAUGAGGAUCACCCAUGUAGAAGGCUGUACGGUUACCGUACAGAGGAUAUACAAUGAUGU	–	–	15.2	26.2
GGAGACCUCACAGGAUAUGCUGGACUUUGUCCAGCAGAAGGGUGACUAAACAUGAGGAUCACCCAUGUGGUCUCCAAAUUUAAU	740	68.2	–	–
GCGACGCGGGAAGGAUAUCCGCUCAGGAGUGUCUCAUGCUAACAUGAGGAUCACCCAUGUUGUCCGGAGAAGGUCCUGUCAGGC	–	–	152	288
AACUAGCUAGGAUAUACAUGAGGAUCACCCAUGUAAAAAAAAAAAAAAAGAUCAAAAUGUAGAAGGAGCUAGUA	–	–	106	132
UAGAAGUCAGGAUAUGCAUGGCGGGACUUGCGUCGUGGCGUGCAGAAGGGACAUGAGGAUCACCCAUGUGGAGA	–	–	117	369
AGGCUCACAGGAUAUCUCCACGGUAACAUGAGGAUCACCCAUGUCUCAUUUUCUCGUGCAAGAGAAGGGUGAGCGG	–	–	435	455
GUAAGCAUGUCAGGAUAUCGCAAUAUCAAACCGUGAGAAGGGACAUGAGGAUCACCCAUGUAUUGUUCGGGAGGACCCAGCUGA	–	–	67.3	358

Sequence	apparent Kd [1] [nM]	apparent Kd [2] [nM]	apparent Kd [3] [nM]	apparent Kd [4] [nM]
GAAUUAAAGAUCCAAUUUUACAACAUGAGGAUCACCCAUGUGCAGGAUAUCGUGUGUUUUAUAUUCGAGAAGGGCAAAUACAUU	–	–	100	187
UCUCUGCGAGGAUAUACGUGCGCGCGCGCGCGCGCGCGCGUACAUGAGGAUCACCCAUGUAGAAGGCGCUCUGC	–	–	30.8	28.2
GAGGUACAUGAGGAUCACCCAUGUGAGGAUAUAGUGGAAGAUUGAGAGAGGUGGAGGACUAGAAGGCACAGUGG	–	–	67.3	66.2
GCCAAUAAGAUUGGCACCGGCGCGCAGGAUAUGCUGGCCUACAUGAGGAUCACCCAUGUCUAAAUGCAGAAGGGUGAGCUGAGC	444	82.4	–	–
CGUGACUCAGGAUAUCUAUAGUGUCACAUGAGGAUCACCCAUGUCCAGCGAAAGCUGGAGGGAGAAGGGAGUCACG	–	–	96.7	39.9
AGGUACAACGGAGGAUAUAAUAGUCUAUAGACGUUAGAAGGCCGGGCCUUCACAUGAGGAUCACCCAUGUCUCUGGAGGCGCCU	20.8	16.9	–	–
CGAGUGUAAGGAUAUUCGGCACCAGAGAACGAUCUGGCGUAGAAGAAGGUACAUGAGGAUCACCCAUGUGGUUA	–	–	158	41.7
GCUAUCGGGUGAGGAUAUAUGAUUGUGAUUAAAAUAGAAGGCAUCUCAGAAGACAUGAGGAUCACCCAUGUAGUUAAGAUGGCA	34.1	22.7	–	–
UGAGCGACCACAGGAUAUACUUGAGAAGACCGAGUAGAAGGGUGGAAGAGCGUGCAGUGACAUGAGGAUCACCCAUGUGGUUGU	107	98.4	–	–
CGAGCUGCCAGAGGAUAAUGGACAUGAGGAUCACCCAUGUGUCAGGAUAUGGGUUUCACAUGGACUCAGAAGGGACCAGCCCGA	107	30.2	–	–
AAAAAAAAAACUCAGGAUAUAGAUUGUAGAACAUGAGGAUCACCCAUGUAGUGAAAGAAGAGAGACUAGAAGGGAGUAAAAAAAAA	85.7	74.7	–	–
AUAAUAAUAUAAGGAUAUACGUCACUGCGUCAGCAGUGUGGUAAGAUCACAUGAGGAUCACCCAUGUAGAAGGAUAAAUUAAAU	–	–	12.4	9.22
ACGCCCUGAGGAUAUCUUUUCCCGUACAUGAGGAUCACCCAUGUUUUCCUCCGUGCUUCGAGAGAAGGCAGGCCCA	–	–	807	436
AUGCUUCACACAGGAUAUACAUGAGGAUCACCCAUGUGUCCAAAGUAGCUGACACGAGCUACGCGGUAGAAGGGUGUGAAGCAU	–	–	17.3	54.3
AAAUGCCUGUCGAUGCUCGACAUGAGGAUCACCCAUGUAUAGCAGGAUAUGCAGAACUGACUCGUGCAGAAGGGCUAUACCUAA	–	–	38.2	315
CAAGGGUUAGGAUAUGGACGCUUAUAUUUGUAGCGGCGAAGCCAGAAGGAACAUGAGGAUCACCCAUGUUGGGA	–	–	60.4	108
AAAAGGUGAGGAUAUUCGGCGCCGGGAAGGUUGGUGCGGAUGAAGAAGGCACAUGAGGAUCACCCAUGUAAUAA	–	–	63	49.1
ACUACUUACUAGGAUAUCAGAGUCGAAAGACUCUGAGAAGGAGUAACAUGAGGAUCACCCAUGUGUCCUAUAGU	–	–	17.9	29.4
ACAAGACAUGAGGAUCACCCAUGUGAGGAUAUGCUCGGAUGACAUGACGUUAGCUAACGCAGAAGGCACAAUAA	–	–	55.8	56
GCACGAGACUAAGGAUAUGGAGUGUCAACAUUAAACAUGAGGAUCACCCAUGUAAAGAGUACGAUUCAGAAGGUAGAGACGUGC	59.1	22.8	–	–
CUGGUUGUCGAGGAUAUGUCCCGGCUCGCAGUCGCAGAAGGCGACACAUGAGGAUCACCCAUGUCGGUUCGCGU	–	–	13.8	13.3
AGGUAACAUGAGGAUCACCCAUGUCAGGAUAUCAUGAAGAUUAGAUUAGAGGAGAGGUUGAGAAGGGACUAUAU	–	–	55.6	49.5
AAACUCAGAGGAUAUACAUAACACAGACUCUUCAUGCGUUCACAUGAGGAUCACCCAUGUAGAAGGCUGACAAC	–	–	23.2	85.1
CAGCGAAAGUAGAAGGCAGUACUGAUACAGUACUGAGGAUAUACAUGAGGAUCACCCAUGUACUUCAGCUGGAAAUAAAUAAAU	–	–	5.94	6.97
